ChEMBL document CHEMBL1123252, “Design and synthesis of potent and specific renin inhibitors containing difluorostatine, difluorostatone, and related analogues” (J Med Chem, 1986)
Where a SMILES comes first, the peptide text is derived from it. [ ]: non-standard residue; d: D form. The star is where a group is joined. Ala(2H-imidazol-2-yl) = N[C@@H](CC1N=CC=N1)C(=O)O; Sta = CC(C)C[C@H](N)[C@@H](O)CC(=O)O; NHCH2(2-pyridyl) = c1ccc(CN*)nc1; Boc = CC(C)(C)OC(=O)*

Target: T1, Renin (Homo sapiens, UniProt P00797)
T1 sequence (P00797 whole entry): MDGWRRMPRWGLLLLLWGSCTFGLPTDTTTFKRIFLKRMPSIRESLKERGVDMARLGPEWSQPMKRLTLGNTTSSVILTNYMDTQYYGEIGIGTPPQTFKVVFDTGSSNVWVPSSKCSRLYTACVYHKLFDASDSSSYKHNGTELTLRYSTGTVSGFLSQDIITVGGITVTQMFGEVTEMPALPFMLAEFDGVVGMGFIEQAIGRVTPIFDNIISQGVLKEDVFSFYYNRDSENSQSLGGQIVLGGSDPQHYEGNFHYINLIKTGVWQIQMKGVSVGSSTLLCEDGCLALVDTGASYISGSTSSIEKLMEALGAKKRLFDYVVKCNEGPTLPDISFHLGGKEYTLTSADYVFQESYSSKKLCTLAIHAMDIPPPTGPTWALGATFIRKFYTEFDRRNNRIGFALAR
Test: Inhibition of human plasma renin
Assay type: cell-free
Outline: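 Lyophilized human plasma with 0.1% EDTA, plus phenylmethanesulfonyl fluoride and maleate buffer pH 6.0. Inhibitor given in 1% Tween 80 in water. Angiotensin I generated over 90 min at 37 °C and measured by radioimmunoassay kit. Percent inhibition taken versus control tubes. IC50 estimated graphically from 3-4 concentrations on semilog plot.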

IC50 [nM] | SMILES
730 | CC[C@H](C)[C@H](NC(=O)C(F)(F)[C@@H](O)[C@H](CC(C)C)NC(=O)[C@H](CC1N=CC=N1)NC(=O)[C@H](Cc1ccccc1)NC(=O)OC(C)(C)C)C(=O)NCc1ccccn1
13 | CC[C@H](C)[C@H](NC(=O)C(F)(F)[C@H](O)[C@H](Cc1ccccc1)NC(=O)[C@H](CC1N=CC=N1)NC(=O)[C@H](Cc1ccccc1)NC(=O)OC(C)(C)C)C(=O)NCc1ccccn1
2.5 | CC[C@H](C)[C@H](NC(=O)C(F)(F)C(=O)[C@H](CC1CCCCC1)NC(=O)[C@H](CC1N=CC=N1)NC(=O)[C@H](Cc1ccccc1)NC(=O)OC(C)(C)C)C(=O)NCc1ccccn1
1.3 | CC[C@H](C)[C@H](NC(=O)C(F)(F)C(=O)[C@H](Cc1ccccc1)NC(=O)[C@H](CC1N=CC=N1)NC(=O)[C@H](Cc1ccccc1)NC(=O)OC(C)(C)C)C(=O)NCc1ccccn1

More lines, now with the values behind:

SMILES | IC50 [nM]
CC[C@H](C)[C@H](NC(=O)C(F)(F)C(=O)[C@H](CC(C)C)NC(=O)[C@H](CC1N=CC=N1)NC(=O)[C@H](Cc1ccccc1)NC(=O)OC(C)(C)C)C(=O)NCc1ccccn1 | 0.52
CC[C@H](C)[C@H](NC(=O)CC(=O)[C@H](CC(C)C)NC(=O)[C@H](CC1N=CC=N1)NC(=O)[C@H](Cc1ccccc1)NC(=O)OC(C)(C)C)C(=O)NCc1ccccn1 | 34
CC[C@H](C)[C@H](NC(=O)C(F)(F)[C@H](O)[C@H](CC(C)C)NC(=O)[C@H](CC1N=CC=N1)NC(=O)[C@H](Cc1ccccc1)NC(=O)OC(C)(C)C)C(=O)NCc1ccccn1 | 12
CC[C@H](C)[C@H](NC(=O)C(F)(F)[C@H](O)[C@H](CC1CCCCC1)NC(=O)[C@H](CC1N=CC=N1)NC(=O)[C@H](Cc1ccccc1)NC(=O)OC(C)(C)C)C(=O)NCc1ccccn1 | 0.57
CC[C@H](C)[C@H](NC(=O)C[C@H](O)[C@H](CC(C)C)NC(=O)[C@H](CC1N=CC=N1)NC(=O)[C@H](Cc1ccccc1)NC(=O)OC(C)(C)C)C(=O)NCc1ccccn1 (Boc-F[Ala(2H-imidazol-2-yl)][Sta]I-{NHCH2(2-pyridyl)}) | 1.7
